For data set [1], the species on record is Cavia porcellus. The experiment in a line: In vitro activity in guinea pig atria as the functional refractory period (FRP), which is the shortest interval between a double stimulus causing a double contraction. A digest of the protocol: (§1)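 Isolated guinea pig atria in oxygenated buffer at 35 °C. Right atria beat spontaneously; left atria were paced at 2 Hz with 1 ms rectangular pulses and isometric contractions were recorded. Cumulative concentration–response curves were run with up to five concentrations. EC75/EC125 is the concentration giving a 25% decrease/increase from the predrug value, reported as the geometric mean of individual ECs.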

The nature of data set [2]: Partition coefficient (logP). It counts as physicochemical. Particulars: octanol/water. The gist of the method:
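Lipophilicity was measured by reversed-phase HPLC. Mobile phase was methanol/0.005 M phosphate buffer pH 4 (60/40) with 0.1% SDS and 0.1 M NaClO4, at 23.0 ± 0.5 °C, with UV detection at 205 nm.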

The species entered for data set [3] is Cavia porcellus. Briefly: In vitro activity in guinea pig atria was measured as the peak force of contraction (F) of a stimulated left atrium. Particulars: Cardiac atrium. Format: functional. A digest of the protocol:
as §1

The species named for data set [4] is Cavia porcellus. Briefly: Sum of the scores of decrease of the sinus rate and selectivity versus the decrease in force of contraction. It counts as functional.
Data set [5] is filed under the species Rattus norvegicus. Briefly: Score value indicates desire effect on heart rate. It counts as functional.
Data set [6] concerns Rattus norvegicus. Briefly: In vivo activity in anesthetized rat was measured as the R alpha T-interval of the rat ECG which reflects the time from ventricular excitation to recovery. It counts as functional, Cardiac ventricle. A digest of the protocol: (§2)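 Male Wistar rats (280–360 g) under urethane (1.25 g/kg ip), intubated and breathing spontaneously. Femoral arterial pressure was recorded with needle-electrode ECG, analysed every 30 s. Compound was given by continuous femoral-vein infusion at 0.1 mL/min, with concentration raised tenfold every 10 min (3 doses). ED75/ED125 is the dose giving a 25% decrease/increase from the predrug value, reported as the geometric mean of individual EDs.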

For data set [7], the species on record is Cavia porcellus. The experiment in a line: Score value indicates decrease of the sinus rate. Format: functional.
For data set [8], the species on record is Cavia porcellus. Briefly: Score value indicates selectivity versus the decrease in force of contraction. Format: functional.
Data set [9] concerns Rattus norvegicus. The experiment in a line: In vivo activity in anesthetized rat was measured as the diastolic arterial pressure which provides information on the peripheral resistance of the cardiovascular system and selectivity regarding bradycardia. Format: functional, Artery. A digest of the protocol: as §2
The species named for data set [10] is Rattus norvegicus. The experiment in a line: Selectivity quotient (DAP125/HR75).
The species entered for data set [11] is Rattus norvegicus. The experiment in a line: Score point for the selectivity versus additional effect R&T interval. Format: functional.
The species entered for data set [12] is Rattus norvegicus. The experiment in a line: Score value indicates selectivity against the undesired effect on diastolic blood pressure. Format: functional, Artery.
The species named for data set [13] is Cavia porcellus. Briefly: In vitro activity in guinea pig atria was measured as rate of spontaneously beating right atrium (SR) which reflects the activity of the sinus node. To be noted: Cardiac atrium. Format: functional. The gist of the method:
as §1

Data set [14] is filed under the species Cavia porcellus. The experiment in a line: Score point for the selectivity versus additional effect FRP. It counts as functional.
For data set [15], the species on record is Cavia porcellus. The experiment in a line: Selectivity quotient (FRP125/SR75). Format: functional. The gist of the method:
(§3)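 Atrial selectivity quotients were calculated from the guinea pig atrial EC values as F75/SR75 and FRP125/SR75.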

Data set [16] is filed under the species Rattus norvegicus. The experiment in a line: Total score (SS).
Data set [17] is filed under the species Rattus norvegicus. Briefly: Selectivity quotient (R&T125/HR75).
Data set [18] is filed under the species Cavia porcellus. The experiment in a line: Selectivity quotient (F75/SR75). Format: functional. The gist of the method: as §3
Data set [19] relates to Rattus norvegicus. The experiment in a line: In vivo activity in anesthetized rat was measured as heart rate which provides information on in vivo bradycardic activity. It counts as functional. The gist of the method: as §2

For orientation: logP means a log measure of how a compound divides between an organic and an aqueous phase. Broadly, the EC75 is the point of the concentration-response curve where the effect stands at 75%. Low values mean an effect from little substance, high ones a need for much substance.

For the compound `CCCCCCCCCCN1CC2CN(CCCCCCCCCC)CC(C1)C2(C)C`, the EC125 in data set [1] turned out to be 85 µM. This compound gave a logP in data set [2] of 9.64. In addition, the EC75 in data set [3] came to 105 µM.

Consider `CCCCN1CC2CN(CCCC)CC(C1)C2(CCCC)CCCC`, for which the Score is listed as 0 in data set [4]; 4 in data set [5]; 5 in data set [7]; -5 in data set [8]; 4 in data set [11]; -3 in [12]. Besides, the Score in data set [14] is recorded as 3. Besides, the figures for the ED125 in data set [6] and in data set [9] were 3.2 µM/kg and 5.1 µM/kg, respectively. This compound also registered an EC125 in data set [1] of 1.01 µM. The Selectivity quotient was found to be 0.58 in data set [10], 0.53 in data set [15], 0.37 in [17] and 1.12 in [18]. Besides, the logP in data set [2] (read-out: logP) amounted to 7.03. The EC75 was 1.91 µM in data set [13] and 2.14 µM in data set [3]. Besides, the “total score (SS)” value in data set [16] turned out to be 1. For the same compound, the ED75 in [19] was 8.7 µM/kg.

`CCCC1(C)C2CN(C(C)C)CC1CN(C(C)C)C2` (stereo unspecified): the Score in data set [4] is on record as 5; in [5], 6; in data set [7], 5; in data set [8], 0; in [11], 5; in data set [12], -1. This compound yielded a Score in data set [14] of 3. Further, the ED125 in [6] is 0.53 µM/kg; in [9], over 36 µM/kg. This compound showed an EC125 in data set [1] of 2.63 µM. In addition, the Selectivity quotient was over 8 in data set [10], 1.32 in data set [15], 0.12 in data set [17] and 106 in data set [18]. Besides, the lipophilicity (logP) in data set [2] (read-out: logP) came out at 3.53. In addition, the EC75 in data set [13] is 1.99 µM; in data set [3], 211 µM. In data set [16], the “total score (SS)” value was found to be 5. This compound registered an ED75 in data set [19] of 4.5 µM/kg.

`CCCCN1CC2CN(CC3CCCCC3)CC(C1)C2(C)C`: the Score is given as 5 in data set [4]; 5 in [5]; 6 in [7]; -1 in data set [8]; 5 in data set [11]; -1 in [12]. Besides, the Score in [14] is given as 3. The ED125 is 0.96 µM/kg in [6] and over 41 µM/kg in data set [9]. Further, the EC125 in [1] turned out to be 0.48 µM. Moreover, the Selectivity quotient was over 7 in data set [10], 0.55 in data set [15], 0.17 in data set [17] and 18.5 in [18]. The logP in data set [2] (read-out: logP) was found to be 4.98. In addition, the concentration for an effect of 75% (EC75) worked out at 0.88 µM in data set [13] and 16.3 µM in data set [3]. Further, the “total score (SS)” value in [16] is given as 4. This compound returned an ED75 in data set [19] of 5.7 µM/kg.

`CC(C)CN1CC2CN(C(C)C)CC(C1)C21CCCCC1`: the Score was 5 in data set [4]; 5 in data set [5]; 5 in data set [7]; 0 in data set [8]; 5 in data set [11]; -1 in data set [12]. In data set [14], this compound yielded a Score of 3. Also, the ED125 in data set [6] was 0.73 µM/kg; in data set [9], over 41 µM/kg. Further, the EC125 in data set [1] was determined as 1.54 µM. Besides, the Selectivity quotient is on record as over 7 in data set [10], 1.54 in data set [15], 0.13 in data set [17] and 35.5 in data set [18]. Moreover, the log partition coefficient (logP) in data set [2] (read-out: logP) turned out to be 4.29. The EC75 in [13] was 1 µM; in data set [3], 35.5 µM. Also, in [16], the “total score (SS)” value was determined as 4. Further, the ED75 in data set [19] was found to be 5.7 µM/kg.

As to `C=CCCN1CC2CN(CCC=C)CC(C1)C21CCCCC1`, the Score in data set [4] was 6; in data set [5], 6; in data set [7], 6; in [8] it was 0; in [11], 5; in data set [12] it was -4. In [14], this compound yielded a Score of 2. Further, the ED125 came out at 0.58 µM/kg in [6] and 1.5 µM/kg in data set [9]. Further, the EC125 in data set [1] is 1.14 µM. Besides, the Selectivity quotient in [10] is 0.31; in data set [15], 2.85; in data set [17], 0.12; in data set [18] it was 167. In [2] (read-out: logP), the logP was found to be 4.49. The 75% effect concentration (EC75) in data set [13] came to 0.4 µM; in data set [3], 75.1 µM. The “total score (SS)” value in data set [16] stood at 2. In data set [19], this compound registered an ED75 of 4.9 µM/kg.

For `CCCCCCN1CC2CN(CCCCCC)CC(C1)C21CCCC1`, the Score is reported as 3 in data set [4]; 3 in [5]; 6 in [7]; -3 in [8]; 4 in data set [11]; -4 in [12]. For the same compound, the Score in data set [14] was found to be 3. Besides, the ED125 in data set [6] stood at 5.6 µM/kg; in data set [9], 2.8 µM/kg. Also, the EC125 in data set [1] is 0.44 µM. Also, the Selectivity quotient in [10] was 0.2; in data set [15] it was 0.51; in data set [17] it was 0.4; in data set [18], 3.53. In data set [2] (read-out: logP), the lipophilicity (logP) was determined as 5.47. The same compound showed an EC75 in data set [3] of 3.07 µM. Further, the “total score (SS)” value in data set [16] is given as -1. This compound registered an ED75 in data set [19] of 14 µM/kg.

Consider `C=CCN1CC2CN(CC=C)CC(C1)C2(C)C`, for which the Score in data set [4] is 3; in data set [7], 3; in data set [8], 0; in data set [14], 4. The same compound gave an EC125 in data set [1] of 4.3 µM. Also, in data set [2] (read-out: logP), the log partition coefficient (logP) was 2.7. In addition, the EC75 is 8.55 µM in data set [13] and over 215 µM in [3]. In addition, the Selectivity quotient in data set [15] was 0.5; in data set [18], over 25.

As to `CCCCCCN1CC2CN(C)CC(C1)C2(CC)CC`, the Score in data set [5] is recorded as 3; in data set [11], 5; in [12], -1. Also, the ED125 in [6] was 3 µM/kg; in data set [9], over 106 µM/kg. In addition, the EC125 in data set [1] was determined as 0.84 µM. For the same compound, the Selectivity quotient is over 4 in data set [10] and 0.12 in data set [17]. Further, in data set [2] (read-out: logP), the logP came out at 4.88. The same compound yielded a concentration for an effect of 75% (EC75) in data set [3] of 17.5 µM. Besides, the “total score (SS)” value in [16] amounted to 2. Besides, the ED75 in [19] came out at 25 µM/kg.

Consider `CN1CC2CN(C)CC(C1)C2(C)C`, for which the Score in data set [4] is recorded as -5; in data set [7], 0; in data set [8], -5; in data set [14] it was 3. Further, the EC125 in data set [1] stood at 122 µM. The logP in [2] (read-out: logP) turned out to be 1.61. The Selectivity quotient in data set [15] and in data set [18] was 1 throughout.

Source of the values: ChEMBL document CHEMBL1131456, “Synthesis, pharmacological characterization, and quantitative structure-activity relationship analyses of 3,7,9,9-tetraalkylbispidines: derivatives with specific bradycardic activity” (J Med Chem, 1998).
